In ChEMBL document CHEMBL3120152, “The bat flower: a source of microtubule-destabilizing and -stabilizing compounds with synergistic antiproliferative actions” (J Nat Prod, 2013):
Active and inactive are the calls of the source. The rule behind the calls is not given here.

Assays:
Tubulin (Sus scrofa) [1] = molecular target: T1, Tubulin (Sus scrofa) (UniProt P02554+P02550); details: 2 to 3 uM
HeLa [2] = experiment: Antimitotic activity in human HeLa cells assessed as abberent multiple spindle asters at 5 uM by indirect immunofluorescence assay relative to vehicle-treated control; type: functional, cell-based
In short: (§1)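 HeLa cells grown in basal medium Eagle with Earle's salts, 10% FBS and 25−50 μg/mL gentamicin, given vehicle or 5 μM compound. Cell cycle distribution read by flow cytometry. Mitotic spindle shape viewed by indirect immunofluorescence of tubulin.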

HeLa [3] = experiment: Cell cycle arrest in human HeLa cells assessed as accumulation at G2/M phase at 5 uM by flow cytometry; type: functional, cell-based
In short: as §1

HeLa [4] = experiment: Resistance ratio of IC50 for human HeLa cells expressing beta3-tubulin containing alanine residue at […] to IC50 for human HeLa cells; type: functional
In short: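 Relative resistance = SRB-assay IC50 in WTβIII cells divided by IC50 in parental HeLa. Both lines were grown in basal medium Eagle with Earle's salts, 10% FBS and 25−50 μg/mL gentamicin.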

SK-OV-3 [5] = experiment: Cytotoxicity against human SKOV3 cells expressing MDR1 after 72 hrs by SRB assay; details: SK-OV-3, 72 h
SK-OV-3 [6] = experiment: Cytotoxicity against human SKOV3 cells after 72 hrs by SRB assay; details: SK-OV-3, 72 h
HeLa [7] = experiment: Cytotoxicity against human HeLa cells after 72 hrs by SRB assay
HeLa [8] = experiment: Cytotoxicity against human HeLa cells expressing beta3-tubulin containing alanine residue at 277 after 72 hrs by SRB assay
SK-OV-3 [9] = experiment: Resistance ratio of IC50 for human SKOV3 cells expressing MDR1 to IC50 for human SKOV3 cells; type: functional
In short: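 Relative resistance = SRB-assay IC50 in Pgp-overexpressing SK-OV-3/MDR-1-6/6 divided by IC50 in parental SK-OV-3. Both lines were grown in basal medium Eagle with Earle's salts, 10% FBS and 25−50 μg/mL gentamicin.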

Tubulin (Sus scrofa) [10] = molecular target: T1, Tubulin (Sus scrofa); experiment: Displacement of colchicine from purified pig brain tubulin by fluorescence assay in presence of GTP
In short: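 Purified tubulin mixed with colchicine and GTP, plus a range of compound concentrations. Colchicine bound to tubulin fluoresces, so displacement is read as loss of that fluorescence. CA-4 used as positive control; 3 replicates, standard deviations.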

Tubulin (Sus scrofa) [11] = molecular target: T1, Tubulin (Sus scrofa); experiment: Inhibition of purified pig brain tubulin polymerization at 25 uM by spectrophotometry
In short: (§2)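 Purified porcine brain tubulin with GTP in glycerol buffer, given vehicle or 10 or 25 μM compound. Assembly followed as turbidity, absorbance at 340 nm over time. Rate and extent of polymerization compared with vehicle.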

Tubulin (Sus scrofa) [12] = molecular target: T1, Tubulin (Sus scrofa); experiment: Inhibition of purified pig brain tubulin polymerization by spectrophotometry
In short: as §2

T1 sequence (P02550 whole entry, looked up): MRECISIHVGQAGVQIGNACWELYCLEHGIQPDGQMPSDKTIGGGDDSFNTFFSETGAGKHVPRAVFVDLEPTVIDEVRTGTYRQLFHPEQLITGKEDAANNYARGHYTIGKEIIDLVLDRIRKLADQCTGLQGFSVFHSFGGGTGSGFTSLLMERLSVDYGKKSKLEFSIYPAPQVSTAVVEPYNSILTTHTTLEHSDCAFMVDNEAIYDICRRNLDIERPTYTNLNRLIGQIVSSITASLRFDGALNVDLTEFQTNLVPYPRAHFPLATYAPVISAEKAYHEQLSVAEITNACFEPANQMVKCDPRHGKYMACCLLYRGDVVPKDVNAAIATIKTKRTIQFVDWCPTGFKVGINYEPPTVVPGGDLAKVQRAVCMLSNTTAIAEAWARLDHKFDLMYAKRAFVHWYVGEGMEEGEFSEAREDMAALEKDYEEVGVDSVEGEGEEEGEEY
T1 sequence (P02554 whole entry, looked up): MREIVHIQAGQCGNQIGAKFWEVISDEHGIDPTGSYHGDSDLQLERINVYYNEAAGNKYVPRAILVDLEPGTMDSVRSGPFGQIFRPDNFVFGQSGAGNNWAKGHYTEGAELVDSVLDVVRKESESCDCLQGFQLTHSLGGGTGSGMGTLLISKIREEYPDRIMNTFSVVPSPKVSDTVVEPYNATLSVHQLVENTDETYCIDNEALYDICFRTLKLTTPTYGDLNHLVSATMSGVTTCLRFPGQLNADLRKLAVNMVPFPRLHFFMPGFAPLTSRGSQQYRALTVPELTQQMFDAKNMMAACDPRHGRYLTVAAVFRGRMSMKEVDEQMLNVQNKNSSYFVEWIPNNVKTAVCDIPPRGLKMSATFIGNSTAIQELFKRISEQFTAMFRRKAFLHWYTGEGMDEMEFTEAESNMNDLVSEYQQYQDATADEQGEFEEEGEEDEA

| inhibition (Tubulin (Sus scrofa) [1]) | inhibition (Tubulin (Sus scrofa) [10]) | inhibition (Tubulin (Sus scrofa) [11]) | inhibition (Tubulin (Sus scrofa) [12]) | Structure (SMILES) | Activity (HeLa [2]) | Activity (HeLa [3]) | Ratio IC50 (HeLa [4]) | IC50 (SK-OV-3 [5]) | IC50 (SK-OV-3 [6]) | IC50 (HeLa [7]) | IC50 (HeLa [8]) | Ratio IC50 (SK-OV-3 [9]) |
| --- | --- | --- | --- | --- | --- | --- | --- | --- | --- | --- | --- | --- |
| 50% | – | – | – | COc1ccc(/C=C\c2cc(OC)c(OC)c(OC)c2)cc1O | – | – | – | – | – | – | – | – |
| – | – | – | – | CC(=O)O[C@@H]1[C@H]2[C@H]3[C@H]([C@H](OC(C)=O)[C@H](OC(C)=O)[C@]2(C)[C@@H]2[C@@H]1[C@]1(C)C(=C[C@H]2C)OC(=O)[C@@]1(C)O)[C@]1(C)[C@H](C[C@@H]2O[C@@H]2[C@@H]1OC(C)=O)C(=O)[C@@H]3O | Active | Active | – | – | – | – | – | – |
| – | Dose-dependent effect | 50% | Dose-dependent effect | COc1cc(OC)c(CCC(=O)c2ccc(OC)c(O)c2)c(OC)c1 | Active | Active | 1.2 | 2230 nM | 812 nM | 581 nM | 690 nM | 2.7 |
